Reference: publication PMC11649739 (Clinical Pharmacokinetics, 2024)
Read-outs that look alike come from different tables or passages of the source.

Tests used:
[1] = test system: breast cancer resistance protein; conditions: drug interactions; cited from earlier work
SARS-CoV-2 = conditions: cited from earlier work
cytochrome P450 3A = conditions: drug interactions; cited from earlier work
P-glycoprotein = conditions: drug interactions; cited from earlier work
[2] = assay type: in vivo, human; conditions: for CL/F, Maximum / CL/F, Mean / CL/F, Median / CL/F, Minimum / Vc/F, Maximum / Vc/F, Mean / Vc/F, Median / Vc/F, Minimum: Bayesian-estimated; for AUC: human, plasma, oral
Method in brief: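 Ensitrelvir was dosed once daily, 375 mg on day 1 then 125 mg on days 2–5, or 750/250 mg. A population PK model was fitted to 8034 plasma concentrations from 2060 healthy and SARS-CoV-2-infected participants: two-compartment, first-order absorption, with covariates tested on CL/F. Empirical Bayesian estimates from the final model were used to calculate individual exposures for SCORPIO-SR phase III participants.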

[3] = 125 mg group: 375 mg on day 1 and 125 mg on days 2–5
[4] = 125 mg group: 375 mg on day 1 and 125 mg on days 2–5, day 1
[5] = 125 mg group: 375 mg on day 1 and 125 mg on days 2–5, day 5
[6] = 250 mg group: 750 mg on day 1 and 250 mg on days 2–5
[7] = 250 mg group: 750 mg on day 1 and 250 mg on days 2–5, day 1
[8] = 250 mg group: 750 mg on day 1 and 250 mg on days 2–5, day 5

Compound: Cn1cnc(Cn2c(=O)[nH]/c(=N\c3cc4cn(C)nc4cc3Cl)n(Cc3cc(F)c(F)cc3F)c2=O)n1 [ensitrelvir]
- inhibition of breast cancer resistance protein [1]: inhibits
- time to five COVID-19 symptoms (SARS-CoV-2; 125-mg group, phase III of SCORPIO-SR): 167.9 h
- clearance of SARS-CoV-2 (SARS-CoV-2; both dose groups 375/125 mg and 750/250 mg): rapid clearance of SARS-CoV-2
- inhibition of cytochrome P450 3A (cytochrome P450 3A): inhibits
- inhibition of P-glycoprotein (P-glycoprotein): inhibits
- Entire AUC, Maximum [2, 3]: 4429 µg·h/mL
- Entire AUC, Minimum [2, 3]: 1404 µg·h/mL
- Entire Cmax, Maximum [2, 3]: 46800 ng/mL
- Entire Cmax, Minimum [2, 3]: 14300 ng/mL
- CL/F, Maximum [2, 3]: 0.400 L/h
- CL/F, Mean [2, 3]: 0.216 L/h
- CL/F, Median [2, 3]: 0.212 L/h
- CL/F, Minimum [2, 3]: 0.116 L/h
- Vc/F, Maximum [2, 3]: 34.4 L
- Vc/F, Mean [2, 3]: 15.1 L
- Vc/F, Median [2, 3]: 14.7 L
- Vc/F, Minimum [2, 3]: 7.66 L
- AUC_d1, Maximum [2, 4]: 784.7 µg·h/mL
- AUC_d1, Minimum [2, 4]: 127.0 µg·h/mL
- Cmax_d1, Maximum [2, 4]: 41000 ng/mL
- Cmax_d1, Mean [2, 4]: 23400 ng/mL
- Cmax_d1, Median [2, 4]: 22900 ng/mL
- Cmax_d1, Minimum [2, 4]: 10300 ng/mL
- AUC_d5, Maximum [2, 5]: 1156 µg·h/mL
- AUC_d5, Minimum [2, 5]: 224.5 µg·h/mL
- Cmax_d5, Maximum [2, 5]: 46800 ng/mL
- Cmax_d5, Mean [2, 5]: 26600 ng/mL
- Cmax_d5, Median [2, 5]: 26200 ng/mL
- Cmax_d5, Minimum [2, 5]: 14300 ng/mL
- Entire AUC, Maximum [2, 6]: 9652 µg·h/mL
- Entire AUC, Minimum [2, 6]: 3090 µg·h/mL
- Entire Cmax, Maximum [2, 6]: 104000 ng/mL
- Entire Cmax, Minimum [2, 6]: 31900 ng/mL
- CL/F, Maximum [2, 6]: 0.353 L/h
- CL/F, Mean [2, 6]: 0.201 L/h
- CL/F, Median [2, 6]: 0.198 L/h
- CL/F, Minimum [2, 6]: 0.0963 L/h
- Vc/F, Maximum [2, 6]: 28.1 L
- Vc/F, Mean [2, 6]: 14.5 L
- Vc/F, Median [2, 6]: 14.1 L
- Vc/F, Minimum [2, 6]: 7.31 L
- AUC_d1, Maximum [2, 7]: 1617 µg·h/mL
- AUC_d1, Minimum [2, 7]: 375.0 µg·h/mL
- Cmax_d1, Maximum [2, 7]: 86900 ng/mL
- Cmax_d1, Mean [2, 7]: 48900 ng/mL
- Cmax_d1, Median [2, 7]: 47700 ng/mL
- Cmax_d1, Minimum [2, 7]: 24900 ng/mL
- AUC_d5, Maximum [2, 8]: 2502 µg·h/mL
- AUC_d5, Minimum [2, 8]: 615.4 µg·h/mL
- Cmax_d5, Maximum [2, 8]: 104000 ng/mL
- Cmax_d5, Mean [2, 8]: 56400 ng/mL
- Cmax_d5, Median [2, 8]: 55100 ng/mL
- Cmax_d5, Minimum [2, 8]: 31900 ng/mL
- AUC ([2]; AUC_d1, Mean, 125 mg group: 375 mg on day 1 and 125 mg on days 2–5, day 1): 438 µg·h/mL
- AUC ([2]; AUC_d1, Mean, 250 mg group: 750 mg on day 1 and 250 mg on days 2–5, day 1): 910 µg·h/mL
- AUC ([2]; AUC_d1, Median, 125 mg group: 375 mg on day 1 and 125 mg on days 2–5, day 1): 432 µg·h/mL
- AUC ([2]; AUC_d1, Median, 250 mg group: 750 mg on day 1 and 250 mg on days 2–5, day 1): 887 µg·h/mL
- AUC ([2]; AUC_d5, Mean, 125 mg group: 375 mg on day 1 and 125 mg on days 2–5, day 5): 578 µg·h/mL
- AUC ([2]; AUC_d5, Mean, 250 mg group: 750 mg on day 1 and 250 mg on days 2–5, day 5): 1230 µg·h/mL
- AUC ([2]; AUC_d5, Median, 125 mg group: 375 mg on day 1 and 125 mg on days 2–5, day 5): 568 µg·h/mL
- AUC ([2]; AUC_d5, Median, 250 mg group: 750 mg on day 1 and 250 mg on days 2–5, day 5): 1200 µg·h/mL
